Here are results for 24 compounds from ChEMBL document CHEMBL1938354 (Eur J Med Chem, 2012).

Usually IC50 stands for the concentration that inhibits the measured activity by half. As a reminder, the Ki is the dissociation constant of the complex between target and ligand, obtained from inhibition or displacement.

Assay [1] concerns the target T1, Aldo-keto reductase family 1 member B10 (Homo sapiens, UniProt O60218). Description: Inhibition of human recombinant N-terminus His6-tagged AKR1B10 expressed in Escherichia coli BL21 DE3 assessed as pyridine-3-aldehyde reduction by spectrometric analysis. The gist of the method:
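Purified recombinant 6-His AKR1B10 was assayed at 25 °C in 0.1 M potassium phosphate, pH 7.4, with 0.1 mM NADPH and 0.2 mM pyridine-3-aldehyde. Reductase rate was followed as NADPH absorbance change at 340 nm. IC50 is the mean of at least three determinations.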
Target sequence in this assay (O60218 whole entry): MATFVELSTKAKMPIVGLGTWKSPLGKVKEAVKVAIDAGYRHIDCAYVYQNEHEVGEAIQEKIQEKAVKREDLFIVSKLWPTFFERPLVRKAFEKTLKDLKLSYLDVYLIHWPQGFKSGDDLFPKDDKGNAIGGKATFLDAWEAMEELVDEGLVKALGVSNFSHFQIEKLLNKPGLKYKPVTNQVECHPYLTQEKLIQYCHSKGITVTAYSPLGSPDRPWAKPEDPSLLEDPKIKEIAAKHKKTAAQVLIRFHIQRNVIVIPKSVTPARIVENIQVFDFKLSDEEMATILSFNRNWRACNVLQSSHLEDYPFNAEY

The species entered for the next assay is Homo sapiens. Description: Selectivity ratio of IC50 for human recombinant N-terminus His6-tagged AKR1B1 to IC50 for human recombinant N-terminus His6-tagged AKR1B10. The gist of the method: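 IC50 values for purified recombinant AKR1B1 and AKR1B10 were each determined at 25 °C in 0.1 M potassium phosphate, pH 7.4, with 0.1 mM NADPH and 0.2 mM pyridine-3-aldehyde, by NADPH absorbance at 340 nm. Each IC50 is the mean of at least three determinations. The ratio is AKR1B1 IC50 over AKR1B10 IC50.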

The target in assay [2] is Aldo-keto reductase family 1 member B1 (Homo sapiens, UniProt P15121). As to the kind of experiment: Inhibition of human recombinant N-terminus His6-tagged AKR1B1 expressed in Escherichia coli BL21 DE3 assessed as pyridine-3-aldehyde reduction by spectrometric analysis.
The subject of assay [3] is U-937. Description: Growth inhibition of AKR1B10-overexpressing human U937 cells at 0.2 uM by trypan blue dye exclusion assay. The class given is functional, cell-based. Summed up:
(§1)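 U937 cells were transiently transfected with pGW1 plasmid carrying AKR1B10 cDNA and resuspended in fresh growth medium. They were seeded at 5 × 10⁴ cells/ml and treated with inhibitor for 0, 24, 48 and 72 h. Viable cells were counted by trypan blue exclusion.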

Assay [4] concerns the target Aldo-keto reductase family 1 member B10 (Homo sapiens, UniProt O60218, Q303S). Description: Competitive inhibition at human recombinant N-terminus His6-tagged AKR1B10 Gln303Ser mutant expressed in Escherichia coli BL21 DE3 assessed as inhibition of NADP+ linked geraniol oxidation by fluorescence analysis.
Assay [5] deals with HeLa. As to the kind of experiment: Cytotoxicity against human HeLa cells after 24 hrs by trypan blue dye exclusion assay. It counts as functional. To be noted: read-out: LD50 (the source's name).
Assay [6] concerns the target T1, Aldo-keto reductase family 1 member B10. As to conditions: HeLa, 0.2 uM.
Target sequence in this assay (O60218 whole entry, looked up): as the sequence (O60218 whole entry) above
Assay [7] addresses Aldo-keto reductase family 1 member B10 (Homo sapiens, UniProt O60218, Q303S/V301L). Description: Competitive inhibition at human recombinant N-terminus His6-tagged AKR1B10 Val301Leu/Gln303Ser double mutant expressed in Escherichia coli BL21 DE3 assessed as inhibition of NADP+ linked geraniol oxidation by fluorescence analysis.
Assay [8] concerns HeLa. Description: Growth inhibition of human HeLa cells at 0.2 uM by trypan blue dye exclusion assay. The class given is functional, cell-based.
The target in assay [9] is T2, Aldo-keto reductase family 1 member A1 (Homo sapiens) (UniProt P14550).
T2 sequence (whole entry): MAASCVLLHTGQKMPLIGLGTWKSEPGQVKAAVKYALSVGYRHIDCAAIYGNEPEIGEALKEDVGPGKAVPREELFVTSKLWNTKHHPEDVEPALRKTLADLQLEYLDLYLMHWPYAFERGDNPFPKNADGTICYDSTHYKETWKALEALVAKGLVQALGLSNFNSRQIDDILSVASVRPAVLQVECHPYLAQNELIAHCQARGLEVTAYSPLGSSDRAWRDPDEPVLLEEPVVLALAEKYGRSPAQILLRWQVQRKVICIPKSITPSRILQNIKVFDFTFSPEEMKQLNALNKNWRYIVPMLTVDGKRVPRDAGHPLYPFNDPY
As to the kind of experiment: Inhibition of human AKR1A1 at 30 uM.

The target of assay [10] is Aldo-keto reductase family 1 member B10 (Homo sapiens, UniProt O60218, F123A). As to the kind of experiment: Competitive inhibition at human recombinant N-terminus His6-tagged AKR1B10 Phe123Ala mutant expressed in Escherichia coli BL21 DE3 assessed as inhibition of NADP+ linked geraniol oxidation by fluorescence analysis. The gist of the method: (§2)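 Recombinant wild-type or mutant AKR1B10 with N-terminal 6-His tag was expressed in E. coli BL21(DE3) pLysS and purified to homogeneity. The Phe123Ala mutant was made by site-directed mutagenesis. Kinetics used NADP+-linked geraniol oxidation, read by NADPH fluorescence (ex 340/em 455 nm) at 25 °C. Five substrate concentrations (0.5–5 × Km) were run with saturating coenzyme. Ki is the mean of at least three determinations.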

In assay [11] the target is Aldo-keto reductase family 1 member B10 (Homo sapiens, UniProt O60218, V301L). As to the kind of experiment: Competitive inhibition at human recombinant N-terminus His6-tagged AKR1B10 Val301Leu mutant expressed in Escherichia coli BL21 DE3 assessed as inhibition of NADP+ linked geraniol oxidation by fluorescence analysis.
Assay [12] addresses T1, Aldo-keto reductase family 1 member B10. As to the kind of experiment: Inhibition of AKR1B10-mediated farnesal metabolism in human HeLa cells preincubated for 2 hrs measured after 6 hrs following [1-14C]farnesol addition. It counts as cell-based. The gist of the method: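 HeLa cells were transfected with pGW1-AKR1B10 and pretreated with inhibitor at a range of concentrations for 2 h. They were then incubated with [1-¹⁴C]farnesol for 6 h, and reduction of the resulting farnesal was analysed. Percent inhibition is the mean of duplicate experiments.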
Target sequence in this assay (O60218 whole entry): as the sequence (O60218 whole entry) above

Assay [13] deals with Aldo-keto reductase family 1 member B10 (Homo sapiens, UniProt O60218, S304A). Description: Competitive inhibition at human recombinant N-terminus His6-tagged AKR1B10 Ser304Ala mutant expressed in Escherichia coli BL21 DE3 assessed as inhibition of NADP+ linked geraniol oxidation by fluorescence analysis.
Assay [14] has as its target Aldo-keto reductase family 1 member B10 (Homo sapiens, UniProt O60218, Q114T). As to the kind of experiment: Competitive inhibition at human recombinant N-terminus His6-tagged AKR1B10 Gln114Thr mutant expressed in Escherichia coli BL21 DE3 assessed as inhibition of NADP+ linked geraniol oxidation by fluorescence analysis.
Assay [15] deals with T1, Aldo-keto reductase family 1 member B10. Description: Competitive inhibition at human recombinant N-terminus His6-tagged AKR1B10 expressed in Escherichia coli BL21 DE3 assessed as inhibition of NADP+ linked geraniol oxidation by fluorescence analysis. Summed up:
as §2
Target sequence in this assay (O60218 whole entry): as the sequence (O60218 whole entry) above

The test system of assay [16] is U-937. As to the kind of experiment: Growth inhibition of human U937 cells at 0.2 uM by trypan blue dye exclusion assay. It counts as functional, cell-based.
Assay [17] concerns the target Aldo-keto reductase family 1 member B10 (Homo sapiens, UniProt O60218, W220Y). As to the kind of experiment: Competitive inhibition at human recombinant N-terminus His6-tagged AKR1B10 Trp220Tyr mutant expressed in Escherichia coli BL21 DE3 assessed as inhibition of NADP+ linked geraniol oxidation by fluorescence analysis.
In assay [18] the target is T1, Aldo-keto reductase family 1 member B10. Description: Competitive inhibition at human recombinant N-terminus His6-tagged AKR1B10 expressed in Escherichia coli BL21 DE3 assessed as inhibition of NADP+ linked geraniol oxidation by fluorescence analysis.
Target sequence in this assay (O60218 whole entry): as the sequence (O60218 whole entry) above
Assay [19] deals with U-937. As to the kind of experiment: Growth inhibition of AKR1B10-overexpressing human U937 cells at 1 uM by trypan blue dye exclusion assay. The class given is functional, cell-based. Summed up:
as §1

Structures are written as SMILES. Active and inactive are the calls of the source. The rule behind the calls is not given here.

Chain of Aldo-keto reductase family 1 member B10 (Homo sapiens, UniProt O60218, W220Y) (O60218 whole entry W220Y): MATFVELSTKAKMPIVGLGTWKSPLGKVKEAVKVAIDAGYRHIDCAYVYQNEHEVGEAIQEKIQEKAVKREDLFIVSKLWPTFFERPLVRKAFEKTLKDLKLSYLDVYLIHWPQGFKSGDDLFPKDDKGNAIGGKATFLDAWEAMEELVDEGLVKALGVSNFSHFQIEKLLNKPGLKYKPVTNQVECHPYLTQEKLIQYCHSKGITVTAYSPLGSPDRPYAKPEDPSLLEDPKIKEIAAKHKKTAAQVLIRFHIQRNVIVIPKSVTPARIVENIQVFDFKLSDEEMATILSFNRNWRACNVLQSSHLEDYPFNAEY
Chain of Aldo-keto reductase family 1 member B10 (Homo sapiens, UniProt O60218, Q303S) (O60218 whole entry Q303S): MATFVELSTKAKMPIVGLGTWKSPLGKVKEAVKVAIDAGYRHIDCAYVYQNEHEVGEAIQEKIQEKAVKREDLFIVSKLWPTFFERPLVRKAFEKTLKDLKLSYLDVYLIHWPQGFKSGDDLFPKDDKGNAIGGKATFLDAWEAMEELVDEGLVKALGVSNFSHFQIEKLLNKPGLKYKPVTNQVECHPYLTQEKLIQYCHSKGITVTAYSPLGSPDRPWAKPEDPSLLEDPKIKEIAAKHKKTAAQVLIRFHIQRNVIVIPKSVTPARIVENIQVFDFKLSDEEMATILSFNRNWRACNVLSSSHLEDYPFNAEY
Chain of Aldo-keto reductase family 1 member B10 (Homo sapiens, UniProt O60218, Q114T) (O60218 whole entry Q114T): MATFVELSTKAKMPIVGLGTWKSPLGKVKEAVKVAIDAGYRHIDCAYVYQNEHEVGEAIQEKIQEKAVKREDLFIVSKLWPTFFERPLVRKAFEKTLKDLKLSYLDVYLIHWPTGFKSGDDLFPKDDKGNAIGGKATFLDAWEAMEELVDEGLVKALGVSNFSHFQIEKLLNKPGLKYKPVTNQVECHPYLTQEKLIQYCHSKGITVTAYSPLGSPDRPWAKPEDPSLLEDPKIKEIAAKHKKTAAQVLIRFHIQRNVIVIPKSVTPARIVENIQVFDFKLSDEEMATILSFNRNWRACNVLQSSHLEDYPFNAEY
Chain of Aldo-keto reductase family 1 member B10 (Homo sapiens, UniProt O60218, V301L) (O60218 whole entry V301L): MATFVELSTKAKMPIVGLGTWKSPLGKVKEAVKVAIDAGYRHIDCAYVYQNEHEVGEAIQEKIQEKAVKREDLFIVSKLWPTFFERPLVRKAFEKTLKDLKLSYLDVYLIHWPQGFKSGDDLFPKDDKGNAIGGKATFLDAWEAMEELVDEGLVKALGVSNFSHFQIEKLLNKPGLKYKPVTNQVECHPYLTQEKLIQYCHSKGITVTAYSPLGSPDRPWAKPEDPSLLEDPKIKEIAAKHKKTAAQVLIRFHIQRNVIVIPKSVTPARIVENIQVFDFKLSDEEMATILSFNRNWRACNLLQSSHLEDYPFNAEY
Chain of Aldo-keto reductase family 1 member B10 (Homo sapiens, UniProt O60218, F123A) (O60218 whole entry F123A): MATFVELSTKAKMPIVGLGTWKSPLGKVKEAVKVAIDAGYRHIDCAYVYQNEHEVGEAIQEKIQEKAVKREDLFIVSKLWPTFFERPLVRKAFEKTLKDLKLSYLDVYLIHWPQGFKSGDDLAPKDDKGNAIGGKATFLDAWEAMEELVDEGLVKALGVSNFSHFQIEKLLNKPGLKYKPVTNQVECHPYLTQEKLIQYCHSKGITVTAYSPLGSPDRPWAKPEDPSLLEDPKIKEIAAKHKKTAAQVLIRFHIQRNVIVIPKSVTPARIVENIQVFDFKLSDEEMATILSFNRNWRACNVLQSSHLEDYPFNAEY
Chain of Aldo-keto reductase family 1 member B10 (Homo sapiens, UniProt O60218, Q303S/V301L) (O60218 whole entry V301L/Q303S): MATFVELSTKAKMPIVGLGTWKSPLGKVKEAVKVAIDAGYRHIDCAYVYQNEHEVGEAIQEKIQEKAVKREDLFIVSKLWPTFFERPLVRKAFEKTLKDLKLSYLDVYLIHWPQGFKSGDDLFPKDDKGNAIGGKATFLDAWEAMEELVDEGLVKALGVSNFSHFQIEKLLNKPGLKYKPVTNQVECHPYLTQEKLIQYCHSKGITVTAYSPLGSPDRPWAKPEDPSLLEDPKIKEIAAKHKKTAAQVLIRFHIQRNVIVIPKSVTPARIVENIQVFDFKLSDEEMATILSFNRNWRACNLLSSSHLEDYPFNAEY
Chain of Aldo-keto reductase family 1 member B10 (Homo sapiens, UniProt O60218, S304A) (O60218 whole entry S304A): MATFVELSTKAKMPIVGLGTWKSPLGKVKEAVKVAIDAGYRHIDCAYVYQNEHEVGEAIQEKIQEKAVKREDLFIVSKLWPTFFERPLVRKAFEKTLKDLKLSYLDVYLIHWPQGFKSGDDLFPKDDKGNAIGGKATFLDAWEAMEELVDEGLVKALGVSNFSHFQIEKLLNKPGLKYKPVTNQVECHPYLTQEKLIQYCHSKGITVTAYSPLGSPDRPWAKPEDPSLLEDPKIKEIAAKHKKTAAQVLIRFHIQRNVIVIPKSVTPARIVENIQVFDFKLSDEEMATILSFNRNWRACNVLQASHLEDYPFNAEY

For the compound `COc1cc(O)ccc1/C=C/C(=O)OCCCc1ccccc1O`, the IC50 in assay [1] came out at 9 nM; in assay [2], 6900 nM. Moreover, the Ratio IC50 in the assay filed under Homo sapiens came out at 766.

On to `COc1cc(O)ccc1/C=C/C(=O)OCCc1cccc(O)c1`, for which the IC50 was 13 nM in assay [1] and 7300 nM in assay [2]. In addition, the Ratio IC50 in the assay listed under Homo sapiens was 562.

With `COc1cc(O)ccc1/C=C/C(=O)OCCc1ccc(O)cc1`, the IC50 in assay [1] amounted to 14 nM; in [2] it was 3200 nM. In addition, the Ratio IC50 in the assay listed under Homo sapiens stood at 229.

For `CC(C)OC(=O)/C=C/c1ccc(O)cc1` [ISOPROPYL 3-(4-HYDROXYPHENYL)ACRYLATE], the IC50 in assay [1] is 920 nM; in assay [2], 6100 nM. Also, the Ratio IC50 in the assay listed under Homo sapiens is 7.

With `O=C(/C=C/c1ccc(O)cc1)OCCc1ccccc1`, the IC50 in assay [1] amounted to 69 nM; in assay [2], 2200 nM. The Ratio IC50 in the assay filed under Homo sapiens amounted to 31.

`O=C(O)/C=C/c1ccc(O)cc1` [COUMARIC ACID]: the IC50 was found to be 63000 nM in assay [1] and 76000 nM in assay [2].

Regarding `COc1cc(O)ccc1/C=C/C(=O)OCCCc1cccc(O)c1`, in the assay on U-937 [3], the “growth inhibition (GI)” value is “Active”. Also, the inhibition constant (Ki) in assay [4] came out at 7.1 nM; in [7], 23 nM; in assay [10] it was 5.1 nM; in assay [11], 5.8 nM; in assay [13], 3.5 nM; in [14], 7.6 nM. Moreover, the Ki in assay [15] worked out at 2.6 nM; in assay [17] it was 15 nM. Besides, the CC50 in the assay with HeLa [5] was 36000 nM. Also, in assay [6], the inhibition entry is “Active”. Besides, the IC50 in assay [1] came to 6.2 nM; in assay [2], 4900 nM; in assay [12], 300 nM. The “growth inhibition (GI)” value in the assay with HeLa [8] and with U-937 [16] was “inactive” in each case. Besides, the inhibition result in assay [9] was “inactive”. Further, in the assay listed under Homo sapiens, the Ratio IC50 is 790.

For the compound `O=C(/C=C/c1cccc(O)c1)OCCc1ccccc1`, the values for the IC50 in assay [1] and in [2] were 19000 nM and 73000 nM, respectively. Moreover, the Ratio IC50 in the assay listed under Homo sapiens amounted to 4.

Take `CC(C)=CCc1cc(/C=C/C(=O)O)ccc1O` [DRUPANIN]: the IC50 in assay [1] was found to be 49000 nM; in assay [2] it was 38000 nM.

For `O=C(/C=C/c1ccc(O)cc1)OCc1ccccc1`, the IC50 amounted to 130 nM in assay [1] and 2200 nM in [2]. Moreover, the Ratio IC50 in the assay listed under Homo sapiens is 17.

On to `O=C(/C=C/c1ccccc1)OCCc1ccccc1` [PHENETHYL CINNAMATE], for which the IC50 was determined as 18000 nM in [1] and 23000 nM in [2]. The Ratio IC50 in the assay filed under Homo sapiens is 1.

`COc1cc(O)ccc1/C=C/C(=O)OCCCc1ccccc1`: the IC50 in assay [1] worked out at 16 nM; in assay [2] it was 11000 nM. The Ratio IC50 in the assay listed under Homo sapiens was found to be 688.

For `COc1cc(O)ccc1/C=C/C(=O)OCCCc1ccc(O)cc1`, the IC50 is 23 nM in [1] and 11000 nM in assay [2]. Moreover, the Ratio IC50 in the assay filed under Homo sapiens was found to be 478.

In the case of `O=C(/C=C/c1cccc(O)c1)OCCCc1ccccc1`, the IC50 in assay [1] was 3100 nM; in assay [2] it was 41000 nM. In addition, the Ratio IC50 in the assay filed under Homo sapiens is 13.

As to `O=C(/C=C/c1ccc(O)c(O)c1)OCc1ccccc1` [BENZYL CAFFEATE], the IC50 stood at 210 nM in assay [1] and 400 nM in assay [2]. Besides, the Ratio IC50 in the assay listed under Homo sapiens came out at 2.

As to `O=C(/C=C/c1ccc(O)c(O)c1)OCCc1ccccc1` [CAFFEIC ACID PHENETHYL ESTER], the Ki in [18] amounted to 46 nM. Also, the CC50 with HeLa [5] was 56000 nM. The results for the IC50 in assay [1] and in [2] were 80 nM and 570 nM, respectively. Moreover, the “growth inhibition (GI)” value with HeLa [8] and in the assay with U-937 [16] was “inactive” throughout. Further, the Ratio IC50 in the assay listed under Homo sapiens came to 7. Further, the “growth inhibition (GI)” value with U-937 [19] is “Active”.

For the compound `COc1cc(O)ccc1/C=C/C(=O)OCCc1ccccc1`, the IC50 came out at 13 nM in assay [1] and 7200 nM in assay [2]. In the assay listed under Homo sapiens, the Ratio IC50 turned out to be 554.

Take `COc1cc(O)ccc1/C=C/C(=O)OCCc1ccccc1O`: the results for the IC50 in [1] and in [2] were 17 nM and 9500 nM, respectively. Moreover, in the assay filed under Homo sapiens, the Ratio IC50 is 558.

Turning to `O=C(/C=C/c1ccc(O)c(O)c1)O[C@@H]1C[C@](O)(C(=O)O)C[C@@H](OC(=O)/C=C/c2ccc(O)c(O)c2)[C@H]1O` (relative stereo), the results for the IC50 in assay [1] and in assay [2] were 130 nM and 88 nM, respectively.

As to `CC(C)=CCc1cc(/C=C/C(=O)O)cc(CC=C(C)C)c1O` [ARTEPILLIN], the IC50 in assay [1] is 53000 nM; in assay [2], 23000 nM.

`O=C(/C=C/c1ccc(O)cc1)OCCCc1ccccc1`: the IC50 was 21 nM in assay [1] and 1100 nM in [2]. Moreover, in the assay filed under Homo sapiens, the Ratio IC50 came to 52.

Take `O=C(/C=C/c1ccc(O)c(O)c1)O[C@@H]1[C@H](O)C[C@@](O)(C(=O)O)C[C@H]1OC(=O)/C=C/c1ccc(O)c(O)c1` (relative stereo): in [1], the IC50 was 240 nM.

As for `O=C(/C=C/c1ccc(O)c(O)c1)O[C@@H]1C[C@](O)(C(=O)O)C[C@@H](O)[C@H]1O` (relative stereo) [CHLOROGENIC ACID], the IC50 in [1] was 7900 nM.

In the case of `O=C(O)/C=C/c1ccc(O)c(O)c1` [CAFFEIC ACID], the IC50 in [1] came out at 90000 nM.
